Assay outcomes as filed in PubChem BioAssay.
An excerpt weighted towards active compounds, which were near 2.6% of everything screened.
MC4R antag cAMP: blocks human MC4R cAMP signaling | P32245 | MC4R-expressing cells, MTII-stimulated cAMP, LANCE TR-FRET | inhibition, % at 6.5 µM | 360,000 compounds, 0.48% hits | AID 540295;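 active means inhibition above its plate's cutoff, the mean of tested wells on that plate plus 3 SD, cut at about 29% in these data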;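 further: 0% = Melanotan II alone and 100% = Melanotan II plus saturating MCL0020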
Target sequence (P32245 whole entry, looked up): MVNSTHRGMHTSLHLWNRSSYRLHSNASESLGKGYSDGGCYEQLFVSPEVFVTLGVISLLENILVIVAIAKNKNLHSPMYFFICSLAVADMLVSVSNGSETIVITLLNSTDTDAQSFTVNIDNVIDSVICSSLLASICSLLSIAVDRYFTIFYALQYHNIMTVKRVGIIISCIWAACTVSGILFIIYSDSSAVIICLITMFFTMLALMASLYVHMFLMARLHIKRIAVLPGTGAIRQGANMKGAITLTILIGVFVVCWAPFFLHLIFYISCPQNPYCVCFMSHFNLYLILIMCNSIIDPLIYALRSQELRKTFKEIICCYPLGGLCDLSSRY
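System – human MC4R-expressing U2OS cells · Also added – Melanotan II · Dosing – one concentration, 6.5 µM nominal · Timing – 30-min compound, 1-h challenge, 1-h detection, room temperature · Measured by – Eu-cAMP/anti-cAMP TR-FRET, emission 671 nm · Replicates – singlicate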
T cell HTS: T cell immune modulation candidate | 330,000 compounds, 0.068% hits | 2C CD8+ T cell-vesicle binding, flow cytometry; active compounds read low | response (vesicle binding), % at 7 µM;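 active means response, share of CD8 T cells binding vesicles, and their 90th percentile fluorescence all below set limits, cut at about 80% in these data, passing the limit was not always enough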;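 further: values below 100% mean blocked vesicle binding to the CD8+ T cells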
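incubation = binding step 1.5 h, 37 °C, antibody labelling 20 min, ice | test system = 2C mouse CD8+ T cells | read-out basis = percent CD8+ FL2 mean versus row control | controls = Peptide-free naked vesicles (low) and QL9 vesicles with 0.7% DMSO vehicle (high) | detection = flow cytometry of vesicle-bound cells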
EP2 mod: modulates human prostaglandin E2 receptor EP2 signaling; EP2-expressing cells, cAMP HTRF FRET, PGE2 co-stimulation; induction, % at 25 µM; 260,000 compounds, 0.83% hits;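 active means compounds whose cAMP rise, as percent of the full-agonist control response, exceeds 60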;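 further: rat C6 glioma line stably carrying human EP2 under a CMV promoter; the protocol text gives 20 µM as final concentration; 100% = response of wells given 1 µM PGE2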
Target sequence (P43116 whole entry, looked up): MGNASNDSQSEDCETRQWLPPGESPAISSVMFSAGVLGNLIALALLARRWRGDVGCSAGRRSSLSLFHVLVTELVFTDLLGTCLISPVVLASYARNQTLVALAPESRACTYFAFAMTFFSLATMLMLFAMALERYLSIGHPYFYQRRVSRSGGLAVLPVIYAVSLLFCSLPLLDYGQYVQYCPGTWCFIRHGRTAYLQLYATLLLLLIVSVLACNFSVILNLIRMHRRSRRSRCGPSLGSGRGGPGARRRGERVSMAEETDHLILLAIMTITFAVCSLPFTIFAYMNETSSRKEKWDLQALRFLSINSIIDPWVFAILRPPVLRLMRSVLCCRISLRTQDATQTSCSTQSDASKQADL
MC4R barr agon: activates human MC4R beta-arrestin recruitment; P32245; U2OS MC4R beta-arrestin complementation, luminescence; percent of melanotan II response, DMSO zero; activation, % at 8.9 µM; 360,000 compounds, 0.98% hits;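 active means activation above a per-plate cutoff, the mean activation of sample wells on that plate plus 3 SD, cut at about 8% in these data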
PGE2 EP2 inh: blocks the human prostaglandin E2 receptor EP2; C6 glioma cells expressing human EP2, cAMP TR-FRET; cells stimulated with saturating PGE2; 260,000 compounds, 0.52% hits; inhibition, % at 25 µM; P43116;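 active means percent inhibition above 40 after rounding to a whole number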;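 further: rat C6 glioma host cells with rolipram phosphodiesterase inhibitor present; the protocol text gives 20 µM as final concentration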
Granule exo inh: lytic granule exocytosis inhibition; TALL-104 LAMP-1 surface exposure, flow cytometry; cells stimulated with thapsigargin and PMA; inhibition, % at 10 µM; 360,000 compounds, 0.66% hits;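 active means inhibition above about 55%, limit read from the data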
Starred values were filed as active, the others as inactive; ! = not confirmed by another sample.

N#Cc1cccc(N=c2ssnc2Cl)c1 was read as EP2 mod -68.6 and PGE2 EP2 inh 10.8.
`COc1ccc(/C=N/Nc2nc(C)c([N+](=O)[O-])c(N(C)c3ccccc3)n2)cc1OC` gave MC4R antag cAMP 2.0, T cell HTS 439.1, EP2 mod 31.4, MC4R barr agon 20.3*, PGE2 EP2 inh 13.9 and Granule exo inh -1.0.
COC(=O)c1sc(NC(=O)c2ccncc2)nc1C was read as MC4R antag cAMP 0.3, T cell HTS 137.6, MC4R barr agon -1.3 and Granule exo inh 0.4.
For NC(=O)c1c(NC(=O)c2cccnc2Cl)sc2c1CCCC2 the results were MC4R antag cAMP 5.1, T cell HTS 0.0*, EP2 mod -26.2, MC4R barr agon -1.0, PGE2 EP2 inh 6.9 and Granule exo inh 4.1.
Cc1sc2ncnc(N3CCC(C(=O)Nc4ccc(S(N)(=O)=O)cc4)CC3)c2c1C was read as MC4R antag cAMP 17.4, T cell HTS 632.6, MC4R barr agon -0.1 and Granule exo inh -2.9.
Screening CCOC(=O)c1c(-c2ccc(C)cc2)csc1NC(=O)c1cccc(N2C(=O)CCC2=O)c1 returned MC4R antag cAMP -6.6, T cell HTS 147.4, EP2 mod 59.6, MC4R barr agon 1.2, PGE2 EP2 inh 6.7 and Granule exo inh 5.1.
`O=C(Nc1ccc2c(c1)OCO2)c1ccc[n+]([O-])c1` gave MC4R antag cAMP 20.1, T cell HTS 501.5, EP2 mod 17.6, MC4R barr agon -0.5, PGE2 EP2 inh 7.8 and Granule exo inh 1.4.
`C=CCN(CC=C)C(=O)C1CCC(C(=O)N(CC=C)CC=C)CC1` (configuration not stated) gave MC4R antag cAMP 16.0, T cell HTS 284.9, EP2 mod -1.1, MC4R barr agon -0.1, PGE2 EP2 inh 14.0 and Granule exo inh -1.7.
Cc1ccccc1N1CCN(S(=O)(=O)c2nnc(NC(=O)c3ccco3)s2)CC1 was read as MC4R antag cAMP 1.6, T cell HTS 282.9, MC4R barr agon 0.9 and Granule exo inh 1.3.
O=C(COc1ccc2ccccc2c1)Nc1cccnc1Cl was read as MC4R antag cAMP 12.7, T cell HTS 270.9, MC4R barr agon 8.3* and Granule exo inh 2.1.
Screening COc1cc(NC(=O)c2cccc(C)c2)ccc1NC(=O)c1cc2ccccc2o1 returned MC4R antag cAMP 8.0, T cell HTS 217.4, MC4R barr agon 11.3* and Granule exo inh -15.0.
`O=C(c1cccs1)c1no[n+]([O-])c1C(=O)c1cccs1` gave MC4R antag cAMP 4.7, T cell HTS 261.8, EP2 mod -17.2, MC4R barr agon 17.4*, PGE2 EP2 inh 129.6* and Granule exo inh 82.0*.
Screening CC(=O)Nc1cccc(N/C=C(\C=O)c2nc3ccccc3o2)c1 returned MC4R antag cAMP -1.8, T cell HTS 123.9, EP2 mod -27.9, MC4R barr agon -2.2, PGE2 EP2 inh 17.5 and Granule exo inh 56.1*.
`Cc1c(Cl)cccc1NC(=O)CC(C(=O)O)C1CCCO1` (configuration not stated) gave MC4R antag cAMP -1.7, T cell HTS 394.7, EP2 mod 5.6, MC4R barr agon -1.6, PGE2 EP2 inh 0.9 and Granule exo inh 0.1.
For Cc1c(/C=N/NC(=O)c2ccccc2O)c2ccccn2c1C(=O)c1ccc(F)cc1 the results were MC4R antag cAMP 8.6, T cell HTS 328.2, EP2 mod -84.9, MC4R barr agon -1.2, PGE2 EP2 inh 21.8 and Granule exo inh 78.0*.
`Cc1[nH]nc2nc(SCC(=O)NCCC3=CCCCC3)n(-c3ccc(Br)cc3)c(=N)c12` gave MC4R antag cAMP 17.8, T cell HTS 396.2, MC4R barr agon 48.9* and Granule exo inh -7.0.
O=C(Nc1nc2ccc(F)cc2s1)C1=COCCO1 was read as MC4R antag cAMP 7.0, T cell HTS 324.5, MC4R barr agon -3.2 and Granule exo inh 0.1.
For Cc1c(Cl)cccc1NC(=O)COC(=O)CCc1nc2ccccc2n1-c1ccccc1 the results were MC4R antag cAMP 14.0, T cell HTS 142.7, EP2 mod 4.8, MC4R barr agon 8.3*, PGE2 EP2 inh 5.5 and Granule exo inh 2.7.
`Cc1ccc2cc3cc(C(=O)N4CCN(C(=O)c5ccco5)CC4)sc3nc2c1` gave MC4R antag cAMP 8.3, T cell HTS 233.4, EP2 mod -0.6, MC4R barr agon -1.2, PGE2 EP2 inh 10.5 and Granule exo inh -3.4.
For COc1ccc(OCc2nnc(NC(=O)Nc3ccccc3F)s2)cc1 the results were MC4R antag cAMP 14.1, T cell HTS 365.2, EP2 mod -6.9, MC4R barr agon 8.3*, PGE2 EP2 inh 8.1 and Granule exo inh -1.7.
`NC(=S)N/N=C1\CCSc2ccc(Cl)cc21` gave MC4R antag cAMP 7.3, T cell HTS 205.6, EP2 mod -55.5, MC4R barr agon -2.5, PGE2 EP2 inh 4.9 and Granule exo inh 73.2*.
Screening COc1ccccc1CNC(=O)c1csc(Cc2ccc(Cl)cc2)n1 returned MC4R antag cAMP 13.9, T cell HTS 621.5, EP2 mod 62.1*, MC4R barr agon -0.4, PGE2 EP2 inh 14.6 and Granule exo inh 2.9.
For CCSc1nc(-c2ccccc2)c(C#N)c(=O)[nH]1 the results were MC4R antag cAMP 15.6, T cell HTS 837.1, EP2 mod 45.4, MC4R barr agon -1.0, PGE2 EP2 inh 49.6* and Granule exo inh -3.5.
Screening O=C1c2[nH]nc(-c3ccccc3O)c2C(c2ccc(F)cc2)N1Cc1ccco1 (configuration not stated) returned MC4R antag cAMP -1.4, T cell HTS 549.8, EP2 mod -26.3, MC4R barr agon 13.1*, PGE2 EP2 inh 5.2 and Granule exo inh 2.4.
For CCOc1ccccc1-c1n[nH]c(=S)o1 the results were MC4R antag cAMP 11.6, T cell HTS 608.9, EP2 mod 41.1, MC4R barr agon -0.2, PGE2 EP2 inh 39.7* and Granule exo inh 2.0.
O=C1OCCC1Sc1nc2ccccc2n1-c1ccccc1 (configuration not stated) was read as MC4R antag cAMP 22.7, T cell HTS 212.2, EP2 mod 38.1, MC4R barr agon 0.4, PGE2 EP2 inh 16.5 and Granule exo inh -0.1.
For C[N+](C)(C)c1cc2c(nn1)Nc1ccccc1S2 the results were EP2 mod -45.1 and PGE2 EP2 inh 48.8*.
CC(Oc1ccccc1F)C(=O)NNC(=O)c1cccc(S(=O)(=O)N2CCN(C)CC2)c1 (configuration not stated) was read as MC4R antag cAMP -3.1, T cell HTS inactive, MC4R barr agon -0.5 and Granule exo inh 7.5.
For CCN(CC)CCCNC(=S)N1CCN(c2nc(-c3ccc(F)cc3)cs2)CC1 the results were MC4R antag cAMP 18.4, T cell HTS 319.7, EP2 mod -62.8, MC4R barr agon 4.2, PGE2 EP2 inh 15.7 and Granule exo inh 69.1*.
